According to ChEMBL document CHEMBL4393661, “PRODRUGS FOR NITROREDUCTASE BASED CANCER THERAPY- 2: Novel amide/Ntr combinations targeting PC3 cancer cells” (Eur J Med Chem, 2019):

Assays:
[1] = Cytotoxicity against human PC3 cells assessed as cell viability at 9 to 150 uM measured after 48 hrs by MTT assay relative to control; type: cell-based, PC-3; conditions: read-out: Activity
Method in brief: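 They were treated for 48 h at 9, 18, 39, 78 and 150 µM, with 1% DMSO as vehicle control. Viability was read by MTT at 550 nm.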

[2] = molecular target: T1, Putative nitroreductase (Staphylococcus saprophyticus subsp. saprophyticus (strain ATCC 15305 / DSM20229 / NCIMB 8711 / NCTC 7292 / S-41), UniProt Q4A0P1); assay: Substrate activity at Staphylococcus saprophyticus nitroreductase expressed in Escherichia coli assessed as retention time […] at 100 uM by HPLC analysis (0 to 5 mins at 20 % ACN, 15 to 22 min at 80% ACN, 27-32 AT 20% ACN); type: ADME
T1 sequence (Q4A0P1 whole entry): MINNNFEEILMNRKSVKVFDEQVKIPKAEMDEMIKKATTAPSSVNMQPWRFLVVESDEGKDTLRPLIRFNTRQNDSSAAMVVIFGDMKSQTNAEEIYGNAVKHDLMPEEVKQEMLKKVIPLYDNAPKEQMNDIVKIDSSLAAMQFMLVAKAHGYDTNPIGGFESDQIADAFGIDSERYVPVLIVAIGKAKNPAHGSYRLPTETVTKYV

[3] = molecular target: T1, Putative nitroreductase; assay: Substrate activity at Staphylococcus saprophyticus nitroreductase expressed in Escherichia coli assessed as retention time in the presence of NADPH at 100 uM by HPLC analysis (0 to 5 mins at 20% ACN, 25 to 35 min at 80% ACN, 40 to 45 min at 20% ACN); type: ADME
[4] = tested on: PC-3; assay: Cytotoxicity against human PC3 cells assessed as reduction in cell viability measured after 48 hrs in presence of Staphylococcus saprophyticus nitroreductase and NADH by SRB assay; type: cell-based; conditions: PC-3, 48 h
Method in brief: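 Prodrug at 180, 18 or 1.8 nM was premixed with Ssap-NtrB (31 µg/mL final) and NADH (600 µM final; 900 µM for CB1954) in 25 mM Tris-HCl pH 7.5, then added for 48 h under aerobic conditions. Cells were fixed with 12.5% TCA, stained with SRB and read at 492 nm, in triplicate.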

[5] = Solubility of the compound in 15% DMSO; type: physicochemical
[6] = tested on: PC-3; assay: Cytotoxicity in human PC3 cells assessed as reduction in cell viability at 180 nM measured after 48 hrs by SRB assay; type: cell-based; conditions: pc-3, 48 h, 0.18 µM
Method in brief: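 They were exposed for 48 h to prodrug alone at 180 nM final, without enzyme or NADH, with 25 mM Tris-HCl as vehicle control. Cells were fixed with 12.5% TCA for 1 h at 4 °C, stained with 0.4% SRB and read at 492 nm as % cell survival, in triplicate.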

[7] = Cytotoxicity against human Hep3B cells assessed as cell viability at 9 to 150 uM measured after 48 hrs by MTT assay relative to control; type: cell-based, Hep 3B2; conditions: read-out: Activity
Method in brief: (§1)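 Hep3B and HUVEC cells were grown in high-glucose medium with 10% heat-inactivated FBS and 2 mM glutamine at 37 °C in 5% CO2. Cells were seeded at 5x10^4 per well and left 24 h to attach. They were then exposed for 48 h to 150, 75, 39, 19 and 9 µM, with 1% DMSO as vehicle control. Viability was read by MTT at 550 nm as (OD sample/OD control)×100.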

[8] = Cytotoxicity against human HUVEC cells assessed as cell viability at 9 to 150 uM measured after 48 hrs by MTT assay relative to control; type: cell-based; conditions: read-out: Activity; method in brief: as §1
[9] = molecular target: T1, Putative nitroreductase; assay: Prodrug conversion assessed Staphylococcus saprophyticus nitroreductase expressed in Escherichia coli-mediated PP (4-(hydroxyamino)phenyl)(piperidin-1-yl)methanone metabolite formation by measuring retention time of metabolite at 100 uM incubated for 15 mins by HPLC analysis; type: ADME; conditions: 0.25 h
Method in brief: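 Recombinant Ssap-NtrB, Ni-column purified, was used at 2.5 µg/mL. Substrate at 100 µM was reacted with 200 µM NADH in 25 mM Tris/Cl pH 7.5 with 10% DMSO at 25 °C for 15 min. The reaction was stopped 1:1 with cold acetonitrile and run on C18 RP-HPLC at 1 mL/min with a 20–80% ACN gradient. Peaks were detected at 254 and 340 nm.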

[10] = molecular target: T2, Staphylococcus saprophyticus nitroreductase (Staphylococcus saprophyticus subsp. saprophyticus (strain ATCC 15305 / DSM20229 / NCIMB 8711 / NCTC 7292 / S-41), UniProt Q4A0P1); assay: Substrate activity at Staphylococcus saprophyticus nitroreductase expressed in Escherichia coli assessed as half life […] at 100 uM by HPLC analysis (0 to 5 mins at 20 % ACN, 15 to 22 min at 80% ACN, 27-32 AT 20% ACN); type: ADME
T2 sequence (Q4A0P1 whole entry): T1 sequence (Q4A0P1 whole entry)

[11] = molecular target: T2, Staphylococcus saprophyticus nitroreductase; assay: Substrate activity at Staphylococcus saprophyticus nitroreductase expressed in Escherichia coli assessed as half life […] at 100 uM by HPLC analysis (0 to 5 mins at 20% ACN, 25 to 35 min at 80% ACN, 40 to 45 min at 20% ACN); type: ADME
[12] = molecular target: T3, Oxygen-insensitive NAD(P)H nitroreductase (Escherichia coli K-12, UniProt P38489); assay: Substrate activity at Escherichia coli nitroreductase nfsB assessed as ratio of Kcat/Km up to 80 mM using NADH as cofactor relative to CB1954/NfsB; type: ADME
T3 sequence (P38489 whole entry): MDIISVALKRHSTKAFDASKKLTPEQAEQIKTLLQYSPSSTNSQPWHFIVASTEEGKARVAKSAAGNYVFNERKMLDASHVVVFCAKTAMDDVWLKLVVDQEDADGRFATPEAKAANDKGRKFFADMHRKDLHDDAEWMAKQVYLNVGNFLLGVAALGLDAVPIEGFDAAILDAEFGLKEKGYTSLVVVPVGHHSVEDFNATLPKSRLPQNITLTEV

[13] = molecular target: T1, Putative nitroreductase; assay: Substrate activity at Staphylococcus saprophyticus nitroreductase expressed in Escherichia coli assessed as retention time […] at 150 uM by HPLC analysis (0 to 5 mins at 20 % ACN, 15 to 22 min at 80% ACN, 27-32 AT 20% ACN); type: ADME
[14] = molecular target: T2, Staphylococcus saprophyticus nitroreductase; assay: Substrate activity at Staphylococcus saprophyticus nitroreductase expressed in Escherichia coli assessed as half life […] at 150 uM by HPLC analysis (0 to 5 mins at 20 % ACN, 15 to 22 min at 80% ACN, 27-32 AT 20% ACN); type: ADME
[15] = molecular target: T1, Putative nitroreductase; assay: Substrate activity at Staphylococcus saprophyticus nitroreductase expressed in Escherichia coli assessed as retention time in the presence of NADPH at 111 uM by HPLC analysis (0 to 5 mins at 20% ACN, 25 to 35 min at 80% ACN, 40 to 45 min at 20% ACN); type: ADME
[16] = tested on: Hep 3B2; assay: Cytotoxicity against human Hep3B cells assessed as reduction in cell viability measured after 48 hrs by MTT assay; type: cell-based; method in brief: as §1
[17] = molecular target: T2, Staphylococcus saprophyticus nitroreductase; assay: Substrate activity at Staphylococcus saprophyticus nitroreductase expressed in Escherichia coli assessed as half life in the presence of NADPH at 111 uM by HPLC analysis (0 to 5 mins at 20% ACN, 25 to 35 min at 80% ACN, 40 to 45 min at 20% ACN); type: ADME
[18] = molecular target: T1, Putative nitroreductase; assay: Substrate activity at Staphylococcus saprophyticus nitroreductase expressed in Escherichia coli assessed as retention time […] at 111 uM by HPLC analysis (0 to 5 mins at 20 % ACN, 15 to 22 min at 80% ACN, 27-32 AT 20% ACN); type: ADME

SMILES	viability at 48 h, up to 150 µM [1] [%]	Retention_time [2] [min]	Retention_time [3] [min]	IC50 [4] [nM]	solubility [5]	Activity [6]	viability at 48 h, up to 150 µM [7] [%]	viability at 48 h, up to 150 µM [8] [%]	Retention time [9] [min]	half-life [10] [min]	half-life at 100 µM [11] [min]	fold change (FC) [12]	Retention_time [13] [min]	half-life [14] [min]	Retention_time [15] [min]	IC50 [16] [µM]	half-life [17] [min]	Retention_time [18] [min]	Retention time [2] [min]	Retention time [3] [min]
O=C(Nc1cccc(NC(=O)c2ccc([N+](=O)[O-])cc2)c1)c1ccc([N+](=O)[O-])cc1	> 80	21.88	21.98	33.4	Soluble	Non-Toxic	> 80	> 80												
O=C(c1ccc([N+](=O)[O-])cc1)N1CCOCC1	> 80	15.17		1.81	Soluble	Non-Toxic	> 80	> 80	16	< 15										
O=C(c1ccc([N+](=O)[O-])cc1)N1CCN(C(=O)c2ccc([N+](=O)[O-])cc2)CC1	51 to 80	17.28	17.6	18	Soluble	Non-Toxic	> 80	> 80			< 85.2									
CS(=O)(=O)OCCN(CCBr)c1c(C(=O)NCCO)cc([N+](=O)[O-])cc1[N+](=O)[O-]												2.32								
CCN(C(C)=O)c1cc([N+](=O)[O-])ccc1Br	> 80	15.18		12600		Non-Toxic	> 80	> 80		< 6										
CC(=O)Nc1cc([N+](=O)[O-])cc([N+](=O)[O-])c1	> 80			10700		Non-Toxic	> 80	> 80					14.4	< 6						
O=C(Nc1ccccc1NC(=O)c1ccc([N+](=O)[O-])cc1)c1ccc([N+](=O)[O-])cc1	> 80	21.38	22.08	14.3	Soluble	Non-Toxic	> 80	> 80			< 192									
O=C(Nc1ccc(NC(=O)c2ccc([N+](=O)[O-])cc2)cc1)c1ccc([N+](=O)[O-])cc1	> 80	16.61			Soluble		51 to 80	> 80												
CCCCN(CCCC)c1c([N+](=O)[O-])cc(C(=O)Nc2ccc([N+](=O)[O-])cc2)cc1[N+](=O)[O-]	< 50						< 50	< 50							31.96	30.9	< 93.6	26.5		
O=C(NCCNC(=O)c1ccc([N+](=O)[O-])cc1)c1ccc([N+](=O)[O-])cc1	> 80	18.65	17.86	31.1	Soluble	Non-Toxic	51 to 80	> 80		< 72	< 152									
O=C(NC1CCCC(NC(=O)c2ccc([N+](=O)[O-])cc2)C1)c1ccc([N+](=O)[O-])cc1 (stereo unspecified)	51 to 80			30.5	Soluble	Non-Toxic	> 80	> 80		< 120	< 15.6								19.4 to 20.6	19.4 to 20.1
CC(=O)Nc1cc([N+](=O)[O-])ccc1Br	> 80	13.88		10200		Non-Toxic	> 80	> 80		< 12										
CN(C)c1c([N+](=O)[O-])cc(C(=O)Nc2ccc(Cl)cc2)cc1[N+](=O)[O-]	< 50						< 50	51 to 80							25.86	120	< 189	19.22		
O=C(NCCCCNC(=O)c1ccc([N+](=O)[O-])cc1)c1ccc([N+](=O)[O-])cc1	> 80	19.02		36.8	Soluble	Non-Toxic	> 80	> 80												
CCCCN(CCCC)c1c([N+](=O)[O-])cc(C(=O)Nc2ccc(Cl)cc2)cc1[N+](=O)[O-]	< 50						< 50	< 50							34.2	11.6	< 144	20.12		
O=C(NC1CCCCC1NC(=O)c1ccc([N+](=O)[O-])cc1)c1ccc([N+](=O)[O-])cc1 (stereo unspecified)	> 80	20.91	20.85	15.5	Soluble	Non-Toxic	> 80	> 80		< 31.2	< 108									
NC(=O)c1cc(N2CC2)c([N+](=O)[O-])cc1[N+](=O)[O-] [TRETAZICAR]						Non-Toxic														
